Measured values: ChEMBL document CHEMBL3272255, “Substituted alpah-methylbenzyl and tricyclic arylalkyl lactamimides as inhibitors of blood platelet aggregation” (J Med Chem, 1976)

Columns and labels:
[1] = Antiplatelet activity in human platelet rich plasma assessed as inhibition of ADP-induced platelet aggregation at 100 ug/ml after 20 mins by aggregometric analysis relative to control; format: functional
Outline: (§1)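 Human blood came from fasting donors who had taken no drugs for 5 days. It was citrated 1:9 with 3.8% sodium citrate. PRP was prepared at 100g for 10 min and PPP at 1500g for 15 min, and PRP was diluted with autologous PPP to 400000 platelets/mm³. Compound or saline control was incubated 20 min at 37°, then ADP was added at 2 μg/ml final. Percent inhibition was calculated from maximal ΔT, test vs control.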

[2] = Antiplatelet activity in human platelet rich plasma assessed as inhibition of ADP-induced platelet aggregation at 30 ug/ml after 20 mins by aggregometric analysis relative to control; format: functional; outline: as §1
[3] = Antiplatelet activity in human platelet rich plasma assessed as inhibition of ADP-induced platelet aggregation at 10 ug/ml after 20 mins by aggregometric analysis relative to control; format: functional; outline: as §1
[4] = Antiplatelet activity in human platelet rich plasma assessed as inhibition of platelet factor-3 release at 100 ug/ml after 20 mins relative to control; format: functional
Outline: (§2)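 Test compound solution was incubated in human citrated PRP at 37° for 20 min. PF3 activity was then measured by a modified Stypven test, with plasma diluted 1:10.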

Cavia porcellus [5] = assay: Antiplatelet activity in guinea pig assessed as inhibition of 0.45 ug/ml ADP-induced platelet aggregation measured as change in light transmittance at 30 mg/kg, po for 4 days measured at 2 hrs post last dose by aggregometric analysis relative to control; format: functional
Outline: (§3)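 Dosing was oral by stomach tube for 4 days, alongside an untreated control group. Blood was drawn by heart puncture 2 h after the final dose, then citrated PRP was isolated and adjusted for aggregometry. ADP was added in vitro at the stated concentration. The read-out was the maximum increase in light transmittance (ΔT); group means were compared, treated vs control.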

Cavia porcellus [6] = assay: Antiplatelet activity in guinea pig assessed as inhibition of 0.8 ug/ml ADP-induced platelet aggregation measured as change in light transmittance at 30 mg/kg, po for 4 days measured at 2 hrs post last dose by aggregometric analysis relative to control; format: functional; outline: as §3
Cavia porcellus [7] = assay: Antiplatelet activity in guinea pig assessed as inhibition of 0.8 ug/ml ADP-induced platelet aggregation measured as change in light transmittance at 100 mg/kg, po for 4 days measured at 2 hrs post last dose by aggregometric analysis relative to control; format: functional; outline: as §3
Cavia porcellus [8] = assay: Antiplatelet activity in guinea pig assessed as inhibition of 0.45 ug/ml ADP-induced platelet aggregation measured as area between aggregation curve and baseline transmittance at 30 mg/kg, po for 4 days measured at 2 hrs post last dose by aggregometric analysis relative to control; format: functional
Outline: (§4)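 Guinea pigs were dosed by stomach tube at the stated dose daily for 4 days, with an untreated control group kept in parallel. Blood was taken by heart puncture 2 h after the last dose, and citrated PRP was isolated and adjusted. ADP was added in vitro. Total response was the area between the aggregation curve and baseline transmittance over 5 min, measured by planimeter. Percent inhibition came from group-average total response, treated vs control.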

Cavia porcellus [9] = assay: Antiplatelet activity in guinea pig assessed as inhibition of 0.8 ug/ml ADP-induced platelet aggregation measured as area between aggregation curve and baseline transmittance at 30 mg/kg, po for 4 days measured at 2 hrs post last dose by aggregometric analysis relative to control; format: functional; outline: as §4
Cavia porcellus [10] = assay: Antiplatelet activity in guinea pig assessed as inhibition of 0.45 ug/ml ADP-induced platelet aggregation measured as area between aggregation curve and baseline transmittance at 100 mg/kg, po for 4 days measured at 2 hrs post last dose by aggregometric analysis relative to control; format: functional; outline: as §4
Cavia porcellus [11] = assay: Antiplatelet activity in guinea pig assessed as inhibition of 0.8 ug/ml ADP-induced platelet aggregation measured as area between aggregation curve and baseline transmittance at 100 mg/kg, po for 4 days measured at 2 hrs post last dose by aggregometric analysis relative to control; format: functional; outline: as §4
Cavia porcellus [12] = assay: Toxicity in guinea pig assessed as mortality at 300 mg/kg, po measured after third dose; format: organism-based; design: dose 300 mg/kg, route oral; conditions: in vivo
[13] = Antiplatelet activity in human platelet rich plasma assessed as platelet factor-3 release at 300 ug/ml after 20 mins relative to control
Cavia porcellus [14] = assay: Antiplatelet activity in guinea pig assessed as 0.45 ug/ml ADP-induced platelet aggregation measured as change in light transmittance at 100 mg/kg, po for 4 days measured at 2 hrs post last dose by aggregometric analysis
[15] = Antiplatelet activity in human platelet rich plasma assessed as inhibition of platelet factor-3 release at 30 ug/ml after 20 mins relative to control; format: functional; outline: as §2

`CC(/N=C1/CCCCCN1)c1cccc2ccccc12.Cl` (stereo not drawn) gave an inhibition at 100 µg/mL [1] of 70%, an inhibition at 30 µg/mL [2] of 46% and an inhibition at 10 µg/mL [3] of 0%. For the same molecule, the “%max” value [4] was 0.003%, the ΔT % at 30 mg/kg (Cavia porcellus [5]) was 7% and the ΔT % at 30 mg/kg (Cavia porcellus [6]) was 29%. The ΔT % at 100 mg/kg (Cavia porcellus [7]) was 21.6%, the inhibition in vivo at 30 mg/kg (Cavia porcellus [8]) was 33% and the inhibition in vivo at 30 mg/kg (Cavia porcellus [9]) was 0%. The inhibition in vivo at 100 mg/kg (Cavia porcellus [10]) was 0%, the inhibition in vivo at 100 mg/kg (Cavia porcellus [11]) was 0% and the Activity (Cavia porcellus [12]) was “Toxic”. For the same molecule, the “%max” value [13] was 0.037% and the ΔT % at 100 mg/kg (Cavia porcellus [14]) was 7.1%.
Molecule `CCCCCCCCCCCCCc1ccc(C(C)/N=C2\CCCCCN2)cc1` (stereo not drawn) has an inhibition at 100 µg/mL [1] of 100%, an inhibition at 30 µg/mL [2] of 33% and an inhibition at 10 µg/mL [3] of 16%.
In the case of `CCCCCCCCCCCCOc1ccc(C(C)/N=C2\CCCCCN2)cc1` (stereo not drawn), the inhibition at 100 µg/mL [1] is reported as 64%.
With `CC(/N=C1\CCCCCN1)c1ccc(C2CCCCC2)cc1.Cl` (stereo not drawn) the inhibition at 100 µg/mL [1] was 100%, the inhibition at 30 µg/mL [2] was 31% and the inhibition at 10 µg/mL [3] was 9%. The “%max” value [4] was 0.004% and the “%max” value [13] was 0.62%.
`CC(/N=C1\CCCCCN1)c1ccc(-c2ccccc2)cc1.Cl` (stereo not drawn) gave an inhibition at 100 µg/mL [1] of 100%, an inhibition at 30 µg/mL [2] of 44% and an inhibition at 10 µg/mL [3] of 0%. The “%max” value [4] was 0.04% and the “%max” value [13] was 0.76%.
With `CC(/N=C1\CCCCCN1)c1ccc(CCc2ccccc2)cc1.Cl` (stereo not drawn) the inhibition at 100 µg/mL [1] was 78%, the inhibition at 30 µg/mL [2] was 37% and the inhibition at 10 µg/mL [3] was 8%. For the same molecule, the “%max” value [4] was 0.013%, the “%max” value [15] was 0% and the “%max” value [13] was 0.91%.
Work on `CC(/N=C1\CCCN1C)c1ccc(CCc2ccccc2)cc1` (stereo not drawn) yielded an inhibition at 100 µg/mL [1] of 100% and an inhibition at 30 µg/mL [2] of 29%.
`CC(/N=C1\CCCCCN1)c1ccc(C=C(c2ccccc2)c2ccccc2)cc1.Cl` (stereo not drawn) gave an inhibition at 100 µg/mL [1] of 100%, an inhibition at 30 µg/mL [2] of 21% and an inhibition at 10 µg/mL [3] of 0%. The “%max” value [4] was 0.23% and the “%max” value [13] was 2.3%.
With `CC(/N=C1\CCCCCN1)c1ccc(C=C2c3ccccc3-c3ccccc32)cc1.Cl` (stereo not drawn) the inhibition at 100 µg/mL [1] was 100%, the inhibition at 30 µg/mL [2] was 38% and the inhibition at 10 µg/mL [3] was 6%. The “%max” value [4] was 0.02% and the “%max” value [13] was 0.42%.
For `CC(/N=C1\CCCCCN1)c1ccc(Oc2ccccc2)cc1.Cl` (stereo not drawn), the inhibition at 100 µg/mL [1] was 100%, the inhibition at 30 µg/mL [2] was 25% and the inhibition at 10 µg/mL [3] was 15%. The “%max” value [4] was 0.01%, the ΔT % at 30 mg/kg (Cavia porcellus [5]) was 24.4% and the ΔT % at 30 mg/kg (Cavia porcellus [6]) was 42.2%. It also gave a ΔT % at 100 mg/kg (Cavia porcellus [7]) of 49%, an inhibition in vivo at 30 mg/kg (Cavia porcellus [8]) of 53% and an inhibition in vivo at 30 mg/kg (Cavia porcellus [9]) of 38%. The inhibition in vivo at 100 mg/kg (Cavia porcellus [10]) was 29%, the inhibition in vivo at 100 mg/kg (Cavia porcellus [11]) was 8% and the “%max” value [13] was 0.26%. For the same molecule, the ΔT % at 100 mg/kg (Cavia porcellus [14]) was 17.7%.
`CC(/N=C1\CCCCCN1)c1ccccc1OCCc1ccccc1` (stereo not drawn) gave an inhibition at 100 µg/mL [1] of 81%, an inhibition at 30 µg/mL [2] of 30% and an inhibition at 10 µg/mL [3] of 11%.
`CC(/N=C1\CCCCCN1)c1ccc(OCCCc2ccccc2)cc1` (stereo not drawn) showed an inhibition at 100 µg/mL [1] of 74%.
In the case of `CC(/N=C1\CCCCCN1)c1ccc(OCCCOc2ccccc2)cc1` (stereo not drawn), the inhibition at 100 µg/mL [1] is reported as 100%, the inhibition at 30 µg/mL [2] is reported as 14% and the inhibition at 10 µg/mL [3] is reported as 0%.
Molecule `CC(/N=C1\CCCN1)c1cccc(OCCCCOc2ccccc2)c1` (stereo not drawn) has an inhibition at 100 µg/mL [1] of 100%, an inhibition at 30 µg/mL [2] of 16% and an inhibition at 10 µg/mL [3] of 0%.
Work on `CC(/N=C1\CCCCCN1)c1cc(C(C)(C)C)cc2c1CCC2(C)C` (stereo not drawn) yielded an inhibition at 100 µg/mL [1] of 100%, an inhibition at 30 µg/mL [2] of 22% and an inhibition at 10 µg/mL [3] of 0%.
In the case of `Cc1cc2c(cc1C(C)/N=C1\CCCCCN1)C(C)(C)CCC2(C)C` (stereo not drawn), the inhibition at 100 µg/mL [1] is reported as 77%.
In the case of `CC(/N=C1\CCCCCN1)c1ccc2c(c1)Cc1ccccc1-2.Cl` (stereo not drawn), the inhibition at 100 µg/mL [1] is reported as 100%, the inhibition at 30 µg/mL [2] is reported as 43% and the inhibition at 10 µg/mL [3] is reported as 0%. The “%max” value [4] was 0.06% and the “%max” value [13] was 1.5%.
Work on `CC(/N=C1\CCCCCCCN1)c1ccc2c(c1)Cc1ccccc1-2` (stereo not drawn) yielded an inhibition at 100 µg/mL [1] of 100%, an inhibition at 30 µg/mL [2] of 62% and an inhibition at 10 µg/mL [3] of 6%.
In the case of `CC(/N=C1\CCCCCN1)c1ccc2c(ccc3ccccc32)c1.Cl` (stereo not drawn), the inhibition at 100 µg/mL [1] is reported as 100%, the inhibition at 30 µg/mL [2] is reported as 43% and the inhibition at 10 µg/mL [3] is reported as 4%. For the same molecule, the “%max” value [4] was 0.06% and the “%max” value [13] was 2.6%.
Work on `CC(/N=C1\CCCN1)c1ccc2oc3ccccc3c2c1` (stereo not drawn) yielded an inhibition at 100 µg/mL [1] of 100%, an inhibition at 30 µg/mL [2] of 42% and an inhibition at 10 µg/mL [3] of 10%.
For `CC(/N=C1\CCCCCN1)c1ccc2oc3ccccc3c2c1` (stereo not drawn), the inhibition at 100 µg/mL [1] was 67%.
In the case of `CC(/N=C1\CCCCCN1)c1ccc2sc3ccccc3c2c1.Cl` (stereo not drawn), the inhibition at 100 µg/mL [1] is reported as 100%, the inhibition at 30 µg/mL [2] is reported as 52% and the inhibition at 10 µg/mL [3] is reported as 2%. For the same molecule, the “%max” value [4] was 0.013%, the ΔT % at 30 mg/kg (Cavia porcellus [5]) was 20.4% and the ΔT % at 30 mg/kg (Cavia porcellus [6]) was 43.6%. The ΔT % at 100 mg/kg (Cavia porcellus [7]) was 53.6%, the inhibition in vivo at 30 mg/kg (Cavia porcellus [8]) was 0% and the inhibition in vivo at 30 mg/kg (Cavia porcellus [9]) was 3%. For the same molecule, the inhibition in vivo at 100 mg/kg (Cavia porcellus [10]) was 0%, the inhibition in vivo at 100 mg/kg (Cavia porcellus [11]) was 0% and the “%max” value [13] was 0.18%. The ΔT % at 100 mg/kg (Cavia porcellus [14]) was 32%.
Molecule `O=C(CO)OC(CC1CCCCN1)c1ccc(C=C2c3ccccc3-c3ccccc32)cc1` (stereo not drawn) has an inhibition at 100 µg/mL [1] of 99%, an inhibition at 30 µg/mL [2] of 28% and an inhibition at 10 µg/mL [3] of 1%. The “%max” value [4] was 0.162%, the “%max” value [15] was 0.003% and the “%max” value [13] was 0.747%.
In the case of `CCN(CC)CCN(CC(O)c1ccccc1)c1cc(Cl)ccc1Cl` (stereo not drawn), the inhibition at 100 µg/mL [1] is reported as 62%, the inhibition at 30 µg/mL [2] is reported as 10% and the “%max” value [4] is reported as 0.1%. The “%max” value [13] was 0.52%.
